# Source: PubChem BioAssay
# Dynein cargo inh: blocks dynein driven cargo transport along microtubules; 3617.4 mouse cells, GR-EGFP nuclear translocation imaging; test concentration mostly 20 µM; stimulated with dexamethasone, 1 µM; active compounds read low; z-score, hits read low; actives 0.47% (n = 220,000);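 active = plate z-score of nuclear minus cytoplasmic receptor signal below a set negative limit, without overly bright fluorescence or cell loss, cut at about -3.5 in these data, passing the limit was not always enough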;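 also: z-score of nuclear minus cytoplasmic ring GR-EGFP intensity difference per well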
#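 Buffer or medium: tet-free medium with charcoal-stripped serum / Also added: dexamethasone agonist, 1.0 µM final, for 30 min / Timing: induction 48 h, compound 1 h, agonist 30 min / Measured by: high-content fluorescence imaging after fixation / Read-out: nuclear-to-cytoplasmic GR-EGFP distribution per well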
# pCIP destab: lowers stability of the mouse p/CIP coactivator protein | actives 0.01% (n = 290,000) | decrease of EGFP signal, % at 10 µM | F442A p/CIP-EGFP cells, EGFP fluorescence, 16 h | Q05BA5 | AID 1984;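 active = EGFP signal decrease of at least 30% at 10 µM or well 3 SD below plate mean, unless failing retest; inactive = the rest, including hits failing retest or dose response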
# ABCB6 inh 2: blocks the human ABCB6 transporter; fluorescence ratio to DMSO, % at 10 µM; K562-ABCB6 porphyrin accumulation, flow cytometry, 1 h; active compounds read low; AID 602162; actives 0.19% (n = 360,000); Q9NP58;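 active = fluorescence ratio to DMSO below 75%, the collection mean minus 3 SD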;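 also: signal is porphyrin accumulated inside mitochondria; lower ratio means ABCB6 inhibition with less porphyrin fluorescence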
# Target sequence (Q9NP58 whole entry, looked up): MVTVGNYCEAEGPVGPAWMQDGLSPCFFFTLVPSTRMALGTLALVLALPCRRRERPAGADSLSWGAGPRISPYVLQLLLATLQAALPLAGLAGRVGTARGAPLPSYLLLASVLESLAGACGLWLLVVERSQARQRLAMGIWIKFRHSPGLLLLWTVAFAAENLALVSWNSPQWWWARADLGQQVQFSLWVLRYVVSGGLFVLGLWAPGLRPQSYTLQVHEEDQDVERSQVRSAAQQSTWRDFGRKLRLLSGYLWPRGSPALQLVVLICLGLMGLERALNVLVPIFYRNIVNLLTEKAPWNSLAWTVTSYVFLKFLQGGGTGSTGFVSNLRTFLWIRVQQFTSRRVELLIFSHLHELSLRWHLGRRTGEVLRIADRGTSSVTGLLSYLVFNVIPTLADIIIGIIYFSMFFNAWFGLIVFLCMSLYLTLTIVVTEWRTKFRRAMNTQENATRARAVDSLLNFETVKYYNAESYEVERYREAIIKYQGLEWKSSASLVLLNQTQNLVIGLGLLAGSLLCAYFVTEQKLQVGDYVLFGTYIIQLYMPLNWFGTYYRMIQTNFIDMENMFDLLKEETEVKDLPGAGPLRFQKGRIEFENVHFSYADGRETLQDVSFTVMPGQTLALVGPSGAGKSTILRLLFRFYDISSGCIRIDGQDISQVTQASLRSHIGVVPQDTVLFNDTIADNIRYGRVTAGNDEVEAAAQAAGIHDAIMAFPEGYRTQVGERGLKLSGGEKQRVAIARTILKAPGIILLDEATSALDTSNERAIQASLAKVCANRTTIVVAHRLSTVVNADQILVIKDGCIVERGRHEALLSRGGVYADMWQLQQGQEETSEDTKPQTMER
# KCC2 mod: KCC2 (human) Cl- transport modulation; KCC2 cells, thallium flux FluoZin-2 fluorescence; Q9H2X9; AID 1456; B-score of Tl+ flux slope (higher = more flux/activation; lower = inhibition) at 10 µM; actives 2.2% (n = 190,000);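 active = thallium flux slope and its plate-corrected score both differing from the plate sample mean at a set confidence after two filtering rounds, in either direction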;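 also: slope of fluorescence scaled to starting intensity during 10 to 20 s after thallium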
# V-ATPase pHluor: regulators of yeast V-ATPase proton transport; S. cerevisiae, pHLuorin cytosolic pH fluorescence; response, % at 10 µM; actives 0.37% (n = 350,000); AID 504577; in the data active = response mostly above about 7.3%, no sharp cut-off; inactive = mostly below about 5.4%; also: actives read high
# A number is an active result; i = inactive; nt = no result given. The entries come from a sample that favours hits as a whole.
SMILES,Dynein cargo inh,pCIP destab,ABCB6 inh 2,KCC2 mod,V-ATPase pHluor
O=C(NCc1ccc2c(c1)OCO2)c1nc(S(=O)(=O)Cc2ccccc2F)ncc1Cl,nt,i,i,nt,i
O=C(O)c1cn(-c2ccc(F)c(F)c2)c2c(F)c(F)c(F)c(F)c2c1=O,-6.36,i,i,i,i
CC1=NN(c2nc3ccccc3[nH]2)C(=O)/C1=C/N(C)C,i,i,i,i,i
O=C(COc1ccccc1)Nc1nnc(-c2ccc(F)cc2)o1,nt,i,i,nt,i
Oc1[nH]c2ccccc2c1N=Nc1ccccn1,nt,nt,i,nt,i
CC(=O)c1ccc(NC(=O)/C(=C\c2ccc(F)cc2)NC(=O)c2ccco2)cc1,nt,i,74,nt,i
CCC1CCc2c(sc(NC(=O)CSc3nc(-c4ccco4)cc(C(F)(F)F)n3)c2C#N)C1 (stereo not drawn),i,i,i,i,i
CCOC(=O)C1=C(O)c2ccccc2C(=O)/C1=C\c1ccc(C)cc1,i,i,i,3.33,i
CCCCOc1ccc(Nc2cc(Cl)ccc2C(=O)O)cn1,i,i,i,13.1,i
Cc1ccc(C2=NNC3(CCOC(C)(C)C3)S2)cc1 (stereo not drawn),i,i,i,25.1,nt
COc1cc(NCc2ccccc2)c2ncn(Cc3ccccc3)c2c1,nt,nt,i,nt,14.3
O=C(Nc1nc(-c2ccccn2)cs1)c1ccc(Br)s1,i,i,i,38.9,i
CC(=O)c1sc(NC(=O)CS(=O)(=O)c2ccccc2)nc1-c1ccccc1,nt,nt,i,nt,18
CC(/C=N/n1c(-c2ccco2)n[nH]c1=S)=C\c1ccccc1,i,i,i,12.8,i
COc1ccc(CNC(=O)c2sc(=O)n(Cc3ccc(C)cc3)c2C)cc1,nt,nt,i,nt,nt
COc1ccc(NC(=S)NC(=O)c2ccccc2)cn1,nt,i,i,nt,i
CCOC(=O)N1CCC(Nc2c(NCCN3CCN(Cc4ccccc4)CC3)c(=O)c2=O)CC1,i,i,i,i,14.1
CCCCn1nnnc1SCC(=O)c1cc(Cl)ccc1OC,i,i,i,i,i
CS(=O)(=O)c1ccc(NCCc2ccc(S(N)(=O)=O)cc2)c([N+](=O)[O-])c1,nt,i,i,nt,i
O=c1c2c3c(sc2[nH]c(=S)n1Cc1ccco1)CCC3,i,i,i,78,i
CC(C)(C)c1ccc(Cn2nnc3c(=O)[nH]c(C4CCCN(C(=O)Cc5cccs5)C4)nc32)cc1 (stereo not drawn),i,i,i,i,i
Cc1ccc(C)c(NC(=S)N=Nc2c(O)n(C)c3ccc(S(=O)(=O)N4CCOCC4)cc23)c1,i,i,i,5.7,i
O=[N+]([O-])c1ccc(N=Nc2c(Cl)cc(O)cc2Cl)cc1,i,i,i,7.5,i
CCC(=O)NC(c1ccc(OC)cc1)c1c(O)ccc2ccccc12 (stereo not drawn),i,33.7,i,i,i
COc1cccc(NC(=O)CN(C)C(=O)c2ccccn2)c1,nt,nt,i,nt,i
SMILES,Dynein cargo inh,pCIP destab,ABCB6 inh 2,KCC2 mod,V-ATPase pHluor
CN(c1ccccc1)S(=O)(=O)c1ccc(NC(=S)NC(=O)c2ccccc2)cc1,i,i,i,3.05,i
COc1cccc(-n2cc(CNCc3cn(C)nc3-c3ccccc3F)cn2)c1,i,i,i,nt,14
CC(=O)Nc1cc2c3ccccc3ccc2c2ccccc12,nt,nt,74,nt,i
CCn1c(SCC(N)=O)nc2sc3c(c2c1=O)CCCC3,i,i,i,59.6,i
COc1cccc(CNC(=O)N[C@@H](CC(C)C)C(=O)O)c1,i,i,63,i,i
C=CCn1c(NC(=O)c2ccccc2)nc2ccccc21,nt,i,i,nt,i
COc1ccc(N(C(=O)c2ccco2)S(=O)(=O)c2cccs2)cc1,i,i,i,-2.77,i
CC1(C)Cc2c(sc3[nH]c(=S)n(Cc4ccco4)c(=O)c23)CO1,i,i,i,9,i
N#CCOc1nc(N2CCCCC2)nc(N2CCCCC2)n1,i,i,i,i,i
Cc1ccc(C2c3c(oc4ccc(Cl)cc4c3=O)C(=O)N2CCCN2CCOCC2)o1 (stereo not drawn),i,i,nt,6.58,nt
CC(C)CC1NC(=O)c2cccnc2-n2c1nc1ccccc1c2=O (stereo not drawn),nt,nt,i,nt,i
CC1C/C(=C/c2ccccn2)C(=O)/C(=C/c2ccccn2)C1 (stereo not drawn),-5.8,i,i,i,i
CC(C)NC(=O)C1(C)CCN1C(=O)C(c1ccccc1)c1ccccc1 (stereo not drawn),nt,nt,i,nt,nt
Cc1ccc(NC(=O)C(=O)NNC(=O)c2cccs2)cc1,i,i,i,43,i
Cc1cccc(NC(=S)N/C(=N/S(=O)(=O)c2ccccc2)c2ccccc2)c1,i,i,i,3.54,i
Cc1ccc(S(=O)(=O)N2CCN(C(=O)c3ccc4nc[nH]c4c3)CC2)cc1,nt,nt,i,nt,15
CC(=O)c1sc(NC(=O)CS(=O)(=O)c2ccccc2)nc1C,nt,nt,i,nt,i
CCCCCC(=O)NN1C(=S)N(c2ccc(OC)cc2)C(=O)C1CC(=O)Nc1ccccc1 (stereo not drawn),i,i,i,i,i
CCn1c(CNC(=O)COc2ccc(C(C)C)cc2)nnc1SCC(=O)Nc1ccc(F)cc1,i,i,i,i,i
COC(=O)c1sccc1-c1ccc(/C=N/OC(=O)c2ccccc2)o1,i,i,54.0,i,i
O=c1cc(-c2ccccc2Cl)oc2c(NS(=O)(=O)c3ccccc3OC(F)(F)F)ccc(O)c12,i,i,nt,i,i
COc1cccc2sc(Nc3nnc(-c4cccs4)o3)nc12,i,i,i,57.9,i
Cc1cccc(NC(=O)N2CCN(Cc3ccc(Cl)cc3)CC2)c1,i,i,i,i,i
CC1=C(C)/C(=N\OS(=O)(=O)c2ccc(C)cc2)C=CC1=O,-3.65,i,i,i,10.1
CC(C)(C)c1ccccc1NC(=O)c1c(O)c2cccc3c2n(c1=O)CC3,i,i,nt,i,nt
SMILES,Dynein cargo inh,pCIP destab,ABCB6 inh 2,KCC2 mod,V-ATPase pHluor
Cc1nc(NC(=O)c2ccco2)sc1C(=O)O,nt,i,i,nt,i
COc1cccc(-n2cc(CNCc3c(C(=O)N(C)C)nc4ccc(Cl)cn34)cn2)c1,i,i,i,i,i
Cc1nc2ccccc2n1/N=C/c1ccc([N+](=O)[O-])o1,i,nt,i,i,i
COc1cc(C(=O)NC(=S)N(CCc2ccccc2)CCc2ccccc2)cc(OC)c1OC,i,i,i,73.1,i
Cc1cc(C)c2cc(C#N)c(N3CCCN(C(=S)NCCCN(C)C)CC3)nc2c1,nt,i,i,nt,i
O=C(Nc1ccc2c(c1)OCO2)Nc1ccc2c(c1)OCO2,i,i,i,i,i
Cc1cc(NCCN2CCOCC2)n2ncc(-c3ccc(Cl)cc3)c2n1,i,nt,nt,4.8,nt
CCOC(=O)c1c(CSC(=N)N)n(-c2ccccc2)c2cc(Br)c(OC(C)=O)cc12,i,i,i,i,i
CCCCN(CCCC)C(=S)NC(=O)C(C)(C)C,i,i,i,38.3,i
COc1ccc(C(=O)NC(C)c2nnc(SCC(=O)Nc3nc4ccccc4s3)n2C)cc1 (stereo not drawn),i,i,i,-4.63,i
O=C(/C=C/c1cccs1)c1cc(Br)ccc1OC(=O)N1CCOCC1,-4.9,i,i,i,i
CCC1CCCCN1S(=O)(=O)c1ccc(C(=O)Nc2nnc(C3CC3)o2)cc1 (stereo not drawn),nt,i,i,nt,i
